Assay results from ChEMBL document CHEMBL5338743, “Identification of a Selective SCoR2 Inhibitor That Protects Against Acute Kidney Injury” (J Med Chem, 2023).
Calls of active or inactive are those of the source. No cut-off for these calls is given here.

B1: Aldo-keto reductase family 1 member A1 (Homo sapiens), P14550 (protein)
chain: MAASCVLLHTGQKMPLIGLGTWKSEPGQVKAAVKYALSVGYRHIDCAAIYGNEPEIGEALKEDVGPGKAVPREELFVTSKLWNTKHHPEDVEPALRKTLADLQLEYLDLYLMHWPYAFERGDNPFPKNADGTICYDSTHYKETWKALEALVAKGLVQALGLSNFNSRQIDDILSVASVRPAVLQVECHPYLAQNELIAHCQARGLEVTAYSPLGSSDRAWRDPDEPVLLEEPVVLALAEKYGRSPAQILLRWQVQRKVICIPKSITPSRILQNIKVFDFTFSPEEMKQLNALNKNWRYIVPMLTVDGKRVPRDAGHPLYPFNDPY

How the values were obtained:
Homo sapiens = organism: Homo sapiens; test: Selectivity index, ratio of IC50 for inhibition of human recombinant AKR1B1 expressed in Escherichia coli BL21-CodonPlus competent cells to IC50 for inhibition of human recombinant SCoR2 expressed in Escherichia coli BL21-CodonPlus competent cells
Summary of the method: (§1)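 Purified enzyme at 200 nM (SCoR2 with 100 μM SNO-CoA; AKR1B1 with 100 μM methylglyoxylate) in 50 mM phosphate pH 7.0 with serial inhibitor dilutions; started with 100 μM NADPH, 2 min. Rate from 340 nm decrease, normalized to 20 nM protein activity; IC50 fitted, n=3. Selectivity taken as AKR1B1/SCoR2 IC50 ratio.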

[1] = molecular target: T1, Aldo-keto reductase family 1 member B1 (Homo sapiens, UniProt P15121); test: Inhibition of C-terminal 6His-tagged human recombinant AKR1B1 expressed in Escherichia coli BL21-CodonPlus competent cells using methyl glyoxylate as substrate incubated for 2 mins in presence of NADPH; summary of the method: as §1
[2] = molecular target: T2, Aldo-keto reductase family 1 member A1 (Homo sapiens, UniProt P14550); test: Inhibition of C-terminal 6His-tagged human recombinant SCoR2 AKR1A1 expressed in Escherichia coli BL21-CodonPlus competent cells using SNO-CoA as substrate incubated for 2 mins in presence of NADPH; summary of the method: as §1
T2 sequence (P14550 whole entry): B1 chain

Mus musculus [3] = test: Protection against ischemia/reperfusion induced acute kidney injury in mouse assessed as reduction in serum creatinine level at 125 mg/kg, ip administered for 3 to 12 weeks; format: functional, organism-based; conditions: time 3-12 weeks
Mus musculus [4] = test: Protection against ischemia/reperfusion induced acute kidney injury in mouse assessed as reduction in blood urea nitrogen level at 20 mg/kg, ip pretreated for 18 hrs followed by kidney injury surgery and measured after 24 hrs; format: functional, organism-based; conditions: time 42.0 hrs
Summary of the method: (§2)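 Male mice (9–11 weeks, 25–28 g) given i.p. dose 18 h before ischemia–reperfusion AKI surgery under isoflurane; serum taken 24 h after reperfusion. Creatinine and BUN measured by a clinical laboratory; DMSO-treated controls.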

Mus musculus [5] = test: In vivo inhibition of SCoR2 in ischemia/reperfusion induced acute kidney injury mouse model assessed as reduction in SNO-CoA metabolic activity in kidneys at 125 mg/kg, ip administered for 3 to 12 weeks; format: functional, organism-based; conditions: time 3-12 weeks
Mus musculus [6] = test: In vivo inhibition of SCoR2 in ischemia/reperfusion induced acute kidney injury mouse model assessed as reduction in SNO-CoA metabolic activity in kidneys at 20 mg/kg, ip pretreated for 18 hrs followed by kidney injury surgery and measured after 24 hrs; format: functional, organism-based; conditions: time 42.0 hrs
Summary of the method: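 Male mice (9–11 weeks, 25–28 g) dosed i.p. 18 h before renal ischemia–reperfusion surgery under isoflurane; kidneys taken 24 h after reperfusion. Kidney lysate SNO-CoA reductase activity measured with 200 μM SNO-CoA, 100 μM NADPH, 2 min, triplicate assays; DMSO-treated controls.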

[7] = molecular target: T1, Aldo-keto reductase family 1 member B1; test: Inhibition of C-terminal 6His-tagged human recombinant AKR1B1 expressed in Escherichia coli BL21-CodonPlus competent cells using DL-glyceraldehyde as substrate
Summary of the method: (§3)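 Recombinant human His-tagged enzyme (20 nM) with 3 mM DL-glyceraldehyde in 50 mM phosphate pH 7.0, varying inhibitor from DMSO stocks; started with 100 μM NADPH, 2 min. NADPH consumption followed spectrophotometrically, slope used to fit IC50.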

Mus musculus [8] = test: Protection against ischemia/reperfusion induced acute kidney injury in mouse assessed as reduction in serum creatinine level at 20 mg/kg, ip pretreated for 18 hrs followed by kidney injury surgery and measured after 24 hrs; format: functional, organism-based; conditions: time 42.0 hrs; summary of the method: as §2
[9] = molecular target: T2, Aldo-keto reductase family 1 member A1; test: Inhibition of C-terminal 6His-tagged human recombinant SCoR2 AKR1A1 expressed in Escherichia coli BL21-CodonPlus competent cells using DL-glyceraldehyde as substrate; summary of the method: as §3
Mus musculus [10] = test: Protection against ischemia/reperfusion induced acute kidney injury in mouse assessed as reduction in blood urea nitrogen level at 125 mg/kg, ip administered for 3 to 12 weeks; format: functional, organism-based; conditions: time 3-12 weeks
[11] = In vivo inhibition of SCoR2 in mouse assessed as reduction in SNO-CoA metabolic activity in kidneys at 20 mg/kg body weight, ip administered as single dose into lower right quadrant of abdomen measured after 18 hrs relative to control; format: functional
Summary of the method: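 Single i.p. injection into the mouse abdomen, DMSO vehicle; organs collected 18 h later. Tissues homogenized in 50 mM phosphate pH 7.0, 150 mM NaCl, EDTA/DTPA, then clarified; lysate started reactions with 200 μM SNO-CoA and 100 μM NADPH, 2 min, NADPH loss monitored, in triplicate. Compared with vehicle and SCoR2−/− kidneys.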

[12] = compound: O=C1NC(=O)C2(N1)c1ccccc1-c1ccc(C3CC3)cc12; test: Uncompetitive inhibition of C-terminal 6His-tagged human recombinant SCoR2 AKR1A1 expressed in Escherichia coli BL21-CodonPlus competent cells using varying concentrations of SNO-CoA as substrate assessed as Vmax at 100 nM by Michaelis-Menten analysis (reference value: 23 umol.min)
[13] = compound: O=C1NC(=O)C2(N1)c1ccccc1-c1ccc(C3CC3)cc12; test: Uncompetitive inhibition of C-terminal 6His-tagged human recombinant SCoR2 AKR1A1 expressed in Escherichia coli BL21-CodonPlus competent cells using varying concentrations of SNO-CoA as substrate assessed as Km at 400 nM by Michaelis-Menten analysis (reference value: 254 uM)
[14] = compound: O=C1NC(=O)C2(N1)c1ccccc1-c1ccc(C3CC3)cc12; test: Uncompetitive inhibition of C-terminal 6His-tagged human recombinant SCoR2 AKR1A1 expressed in Escherichia coli BL21-CodonPlus competent cells using varying concentrations of SNO-CoA as substrate assessed as Vmax at 400 nM by Michaelis-Menten analysis (reference value: 23 umol.min)
[15] = compound: O=C1NC(=O)C2(N1)c1ccccc1-c1ccc(C3CC3)cc12; test: Uncompetitive inhibition of C-terminal 6His-tagged human recombinant SCoR2 AKR1A1 expressed in Escherichia coli BL21-CodonPlus competent cells using varying concentrations of SNO-CoA as substrate assessed as Km at 100 nM by Michaelis-Menten analysis (reference value: 254 uM)

| Molecule | Ratio IC50 (Homo sapiens) | IC50 [1] | IC50 [2] | also measured |
| --- | --- | --- | --- | --- |
| O=C1NC(=O)C2(N1)c1ccccc1-c1c(F)cccc12 (stereo not given) | 0.63 | 0.052 µM | 0.082 µM |  |
| O=C1NC(=O)C2(N1)c1ccc(OCCO)cc1-c1ccc(F)cc12 (stereo not given) | 0.18 | 0.013 µM | 0.074 µM |  |
| O=C(O)Cc1c(O)c(F)cc2c1-c1ccc(F)cc1C21NC(=O)NC1=O (stereo in doubt; 47-1) [listing 1 of 2 here] |  | 0.042 µM | 0.025 µM |  |
| O=C(O)Cc1c(O)c(F)cc2c1-c1ccc(F)cc1C21NC(=O)NC1=O (stereo in doubt; 47-2) [listing 1 of 2 here] | 0.67 |  |  |  |
| O=C1NC(=O)C2(N1)c1cc(F)ccc1-c1c(OCC(=O)N3CCC3)cc(F)cc12 (stereo not given) | 0.31 | 0.018 µM | 0.059 µM |  |
| O=C1NC(=O)C2(N1)c1cc(F)ccc1-c1cc(OC3COC3)c(F)cc12 (stereo not given) | 0.48 | 0.014 µM | 0.029 µM |  |
| O=C(O)COc1cc2c(cc1F)C1(NC(=O)NC1=O)c1cc(F)ccc1-2 (stereo in doubt; 48-1) [listing 1 of 2 here] | 0.43 |  |  |  |
| O=C(O)COc1cc2c(cc1F)C1(NC(=O)NC1=O)c1cc(F)ccc1-2 (stereo in doubt; 48-2) [listing 1 of 2 here] |  | 0.022 µM | 0.082 µM |  |
| O=C1NC(=O)C2(N1)c1cc(F)ccc1-c1ccc(C3CC3)cc12 (stereo not given) | 1.7 | 0.212 µM | 0.122 µM |  |
| O=C(O)COc1cc2c(cc1F)C1(NC(=O)NC1=O)c1cc(F)ccc1-2 (stereo in doubt; 48-2) [listing 2 of 2 here] | 0.27 |  |  |  |
| O=C1NC(=O)C2(N1)c1cc(F)ccc1-c1ccc(C3CCC3)cc12 (stereo in doubt; 17-2) | 0.66 |  |  |  |
| O=C(O)Cc1cc(F)cc2c1-c1ccc(F)cc1C21NC(=O)NC1=O (stereo in doubt; 49-2) | 0.26 |  |  |  |
| O=C1NC(=O)C2(N1)c1cc(F)ccc1-c1c(-c3cn(C4CCCC4)nn3)cc(F)cc12 (stereo not given) | 0.17 | 0.011 µM | 0.066 µM |  |
| O=C1NC(=O)C2(N1)c1cc(F)ccc1-c1cc(C3CC3)c(F)cc12 (stereo not given) | 0.21 | 0.015 µM | 0.072 µM |  |
| O=C(O)COc1ccc2c(c1)-c1ccc(F)cc1C21NC(=O)NC1=O (stereo not given) | 1.3 | 0.053 µM | 0.042 µM |  |
| O=C(O)Cc1c(O)c(F)cc2c1-c1ccc(F)cc1C21NC(=O)NC1=O (stereo in doubt; 47-1) [listing 2 of 2 here] | 1.7 |  |  |  |
| O=C1NC(=O)C2(N1)c1ccc(OCC(=O)N3CCC3)cc1-c1ccc(F)cc12 (stereo not given) | 0.24 | 0.019 µM | 0.08 µM |  |
| O=C1NC(=O)C2(N1)c1cc(F)ccc1-c1ccc(Br)cc12 (stereo not given) | 0.43 | 0.022 µM | 0.051 µM |  |
| O=C1NC(=O)C2(N1)c1ccccc1-c1ccc(Cl)cc12 (stereo not given) | 0.3 | 0.016 µM | 0.053 µM |  |
| O=C1NC(=O)C2(N1)c1cc(F)ccc1-c1ccc(F)cc12 | 0.81 | 0.046 µM | 0.057 µM | Activity (Mus musculus [3]): inactive; Activity (Mus musculus [4]): inactive; inhibition (Mus musculus [5]): Active; inhibition (Mus musculus [6]): Active; IC50 [7]: 0.027 µM; Activity (Mus musculus [8]): inactive; IC50 [9]: 0.045 µM; Activity (Mus musculus [10]): inactive; inhibition in vivo at 20 mg/kg [11]: 80% |
| CC(/C=C1\SC(=S)N(CC(=O)O)C1=O)=C\c1ccccc1 |  |  |  | IC50 [9]: 0.325 µM |
| O=C(O)COc1cc2c(cc1F)C1(NC(=O)NC1=O)c1cc(F)ccc1-2 (stereo in doubt; 48-1) [listing 2 of 2 here] |  | 0.027 µM | 0.063 µM |  |
| O=C1NC(=O)C2(N1)c1cc(Cl)ccc1-c1ccc(Cl)cc12 | 0.44 | 0.056 µM | 0.127 µM |  |
| O=C1NC(=O)C2(N1)c1cc(F)ccc1-c1c(F)cccc12 (stereo not given) | 0.24 | 0.016 µM | 0.067 µM |  |
| O=C(O)Cc1cc(F)cc2c1-c1ccc(F)cc1C21NC(=O)NC1=O (stereo in doubt; 49-1) | 0.53 |  |  |  |
| COc1ccc2c(c1)-c1ccc(F)cc1C21NC(=O)NC1=O (stereo not given) | 0.24 | 0.016 µM | 0.068 µM |  |
| O=C1NC(=O)C2(N1)c1cc(F)ccc1-c1ccc(C3CCC3)cc12 (stereo in doubt; 17-1) | 1.7 |  |  |  |
| O=C(O)Cc1c(O)c(F)cc2c1-c1ccc(F)cc1C21NC(=O)NC1=O (stereo in doubt; 47-2) [listing 2 of 2 here] |  | 0.032 µM | 0.048 µM |  |
| B1 |  |  |  | Vmax [12]: 13 µmol·min; Km [13]: 98 µM; Vmax [14]: 4.5 µmol·min; Km [15]: 199 µM |
